From ChEMBL document CHEMBL1926651, “Design, synthesis, antiviral and cytostatic evaluation of novel isoxazolidine nucleotide analogues with a 1,2,3-triazole linker” (Eur J Med Chem, 2012)
The source made the active and inactive calls.

Columns and labels:
Human betaherpesvirus 5 [1] = assay: Antiviral activity against Human cytomegalovirus Davis infected in human HEL cells assessed as inhibition of viral plaque formation at 250 uM; assay type: functional, organism-based
Human alphaherpesvirus 3 [2] = assay: Antiviral activity against thymidine kinase-positive Varicella Zoster virus Oka infected in human HEL cells assessed as inhibition of viral plaque formation at 250 uM; assay type: functional, cell-based; settings: strain Oka vaccine
Vaccinia virus = assay: Antiviral activity against Vaccinia virus infected in human HEL cells assessed as inhibition of viral plaque formation at 250 uM; assay type: functional, organism-based; settings: Orthopoxvirus vaccinia
How it was run: (§1)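 Confluent host cell monolayers were inoculated with 100 CCID50 of virus in the presence of test compound at serial dilutions (250, 50, 10, … μM). Viral cytopathicity was scored once it reached completion in untreated virus-infected controls.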

Felid alphaherpesvirus 1 = assay: Antiviral activity against Felid herpesvirus 1 infected in CrFK cells assessed as inhibition of viral plaque formation at 250 uM; assay type: functional, organism-based; how it was run: as §1
[3] = tested on: Human immunodeficiency virus 1; assay: Antiviral activity against Human immunodeficiency virus 1 infected in human CEM cells assessed as inhibition of virus-induced giant cell formation after 4 days by microscopic analysis; assay type: functional, organism-based; settings: CCRF-CEM
How it was run: (§2)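 CEM cells at about 3 × 10⁵ cells/cm³ were infected with 100 CCID50/mL of HIV-1(IIIB) or HIV-2(ROD), then seeded into wells holding test compound dilutions. After 4 days at 37 °C, virus-induced giant cell formation was scored microscopically.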

Human alphaherpesvirus 1 [4] = assay: Antiviral activity against Herpes simplex virus 1 KOS infected in human HEL cells assessed as inhibition of viral plaque formation at 250 uM; assay type: functional, organism-based; how it was run: as §1
Feline coronavirus = assay: Antiviral activity against Feline coronavirus infected in CrFK cells assessed as inhibition of viral plaque formation at 250 uM; assay type: functional, organism-based; how it was run: as §1
Punta Toro virus = assay: Antiviral activity against Punta Toro virus infected in african green monkey Vero cells assessed as inhibition of viral plaque formation at 250 uM; assay type: functional, organism-based
[5] = tested on: Vesicular stomatitis virus; assay: Antiviral activity against Vesicular stomatitis virus infected in human Hela cells assessed as inhibition of viral plaque formation at 250 uM; assay type: functional, organism-based
[6] = tested on: Human immunodeficiency virus 2; assay: Antiviral activity against Human immunodeficiency virus 2 infected in human CEM cells assessed as inhibition of virus-induced giant cell formation after 4 days by microscopic analysis; assay type: functional, organism-based; settings: CCRF-CEM; how it was run: as §2
Coxsackievirus B4 [7] = assay: Antiviral activity against Coxsackievirus B4 infected in human HeLa cells assessed as inhibition of viral plaque formation at 250 uM; assay type: functional, organism-based; how it was run: as §1
[8] = tested on: Vesicular stomatitis virus; assay: Antiviral activity against Vesicular stomatitis virus infected in human HEL cells assessed as inhibition of viral plaque formation at 250 uM; assay type: functional, organism-based; how it was run: as §1
Human betaherpesvirus 5 [9] = assay: Antiviral activity against Human cytomegalovirus AD169 infected in human HEL cells assessed as inhibition of viral plaque formation at 250 uM; assay type: functional, organism-based
Sindbis virus = assay: Antiviral activity against Sindbis virus infected in african green monkey Vero cells assessed as inhibition of viral plaque formation at 250 uM; assay type: functional, organism-based; how it was run: as §1
Human alphaherpesvirus 1 [10] = assay: Antiviral activity against thymidine kinase-deficient acv-resistant Herpes simplex virus 1 KOS infected in human HEL cells assessed as inhibition of viral plaque formation at 250 uM; assay type: functional, organism-based
[11] = tested on: Respiratory syncytial virus; assay: Antiviral activity against Respiratory syncytial virus infected in human HeLa cells assessed as inhibition of viral plaque formation at 250 uM; assay type: functional, organism-based; how it was run: as §1
Human alphaherpesvirus 3 [12] = assay: Antiviral activity against thymidine kinase-deficient Varicella Zoster virus 07/1 infected in human HEL cells assessed as inhibition of viral plaque formation at 250 uM; assay type: functional, organism-based
Human alphaherpesvirus 2 = assay: Antiviral activity against Herpes simplex virus 2 G infected in human HEL cells assessed as inhibition of viral plaque formation at 250 uM; assay type: functional, organism-based; settings: strain G
Human respirovirus 3 = assay: Antiviral activity against Parainfluenza-3 virus infected in african green monkey Vero cells assessed as inhibition of viral plaque formation at 250 uM; assay type: functional, organism-based; how it was run: as §1
Coxsackievirus B4 [13] = assay: Antiviral activity against Coxsackievirus B4 infected in african green monkey Vero cells assessed as inhibition of viral plaque formation at 250 uM; assay type: functional, organism-based; how it was run: as §1
[14] = tested on: Mammalian orthoreovirus 1; assay: Antiviral activity against Reovirus-1 infected in african green monkey Vero cells assessed as inhibition of viral plaque formation at 250 uM; assay type: functional, organism-based; how it was run: as §1

Measured: Activity

Nc1ccn(C[C@@H](CO)OCP(=O)(O)O)c(=O)n1
inactive: Human betaherpesvirus 5 [1] | Human alphaherpesvirus 3 [2] | Vaccinia virus | Felid alphaherpesvirus 1 | [3] | Human alphaherpesvirus 1 [4] | Feline coronavirus | Punta Toro virus | [5] | [6] | Coxsackievirus B4 [7] | [8] | Human betaherpesvirus 5 [9] | Sindbis virus | Human alphaherpesvirus 1 [10] | [11] | Human alphaherpesvirus 3 [12] | Human alphaherpesvirus 2 | Human respirovirus 3 | Coxsackievirus B4 [13] | [14]

Nc1nc2c(ncn2COC(CO)CO)c(=O)[nH]1
inactive: Human betaherpesvirus 5 [1] | Human alphaherpesvirus 3 [2] | Vaccinia virus | Felid alphaherpesvirus 1 | [3] | Human alphaherpesvirus 1 [4] | Feline coronavirus | Punta Toro virus | [5] | [6] | Coxsackievirus B4 [7] | [8] | Human betaherpesvirus 5 [9] | Sindbis virus | Human alphaherpesvirus 1 [10] | [11] | Human alphaherpesvirus 3 [12] | Human alphaherpesvirus 2 | Human respirovirus 3 | Coxsackievirus B4 [13] | [14]

Nc1nc2c(ncn2COCCO)c(=O)[nH]1
inactive: Human betaherpesvirus 5 [1] | Human alphaherpesvirus 3 [2] | Vaccinia virus | Felid alphaherpesvirus 1 | [3] | Human alphaherpesvirus 1 [4] | Feline coronavirus | Punta Toro virus | [5] | [6] | Coxsackievirus B4 [7] | [8] | Human betaherpesvirus 5 [9] | Sindbis virus | Human alphaherpesvirus 1 [10] | [11] | Human alphaherpesvirus 3 [12] | Human alphaherpesvirus 2 | Human respirovirus 3 | Coxsackievirus B4 [13] | [14]

Nc1ncnc2c1ncn2C[C@H](O)CO
inactive: Human betaherpesvirus 5 [1] | Human alphaherpesvirus 3 [2] | Vaccinia virus | Felid alphaherpesvirus 1 | [3] | Human alphaherpesvirus 1 [4] | Feline coronavirus | Punta Toro virus | [5] | [6] | Coxsackievirus B4 [7] | [8] | Human betaherpesvirus 5 [9] | Sindbis virus | Human alphaherpesvirus 1 [10] | [11] | Human alphaherpesvirus 3 [12] | Human alphaherpesvirus 2 | Human respirovirus 3 | Coxsackievirus B4 [13] | [14]

O=c1[nH]c(=O)n([C@H]2C[C@H](O)[C@@H](CO)O2)cc1/C=C/Br
inactive: Human betaherpesvirus 5 [1] | Human alphaherpesvirus 3 [2] | Vaccinia virus | Felid alphaherpesvirus 1 | [3] | Human alphaherpesvirus 1 [4] | Feline coronavirus | Punta Toro virus | [5] | [6] | Coxsackievirus B4 [7] | [8] | Human betaherpesvirus 5 [9] | Sindbis virus | Human alphaherpesvirus 1 [10] | [11] | Human alphaherpesvirus 3 [12] | Human alphaherpesvirus 2 | Human respirovirus 3 | Coxsackievirus B4 [13] | [14]
